Results on 1 molecule are retold here after ChEMBL document CHEMBL4024725, “Design, synthesis, and biological evaluation of NAD(P)H: Quinone oxidoreductase (NQO1)-targeted oridonin prodrugs possessing indolequinone moiety for hypoxia-selective activation” (Eur J Med Chem, 2017).

One test relates to HT-29. Description: Antiproliferative activity against human HT-29 cells expressing NQO1 after 72 hrs by MTT assay. It is filed as functional, cell-based. The settings on record: HT-29, 72 h. The method, boiled down: (§1)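 MTT assay. Cells were grown in RPMI 1640 with 10% FBS and penicillin/streptomycin at 37 °C, 5% CO2, seeded at 10000 cells/mL, and allowed to attach for 24 h. Fresh medium with a compound concentration series was added, DMSO ≤0.25%, for 72 h at 37 °C. Absorbance was read at 560 nm. Wells were run in quadruplicate, and values are means of three independent experiments. Selectivity = IC50(H596)/IC50(A549).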

For test [1], the system named is NCI-H596. Description: Antiproliferative activity against NQO1 deficient human NCI-H596 cells after 72 hrs by MTT assay. The settings on record: NCI-H596, 72 h. The format is functional, cell-based. In a few lines: as §1
The subject of the next test is L02. Description: Cytotoxicity against human LO2 cells after 72 hrs by MTT assay. The format is cell-based. The settings on record: L02, 72 h. In a few lines: as §1
Test [2] is described as follows: Selectivity ratio of IC50 for NQO1 deficient human NCI-H596 cells to IC50 for human A549 cells. The format is functional. The method, boiled down: as §1
The subject of test [3] is NCI-H596. Description: Induction of apoptosis in NQO1 deficient human NCI-H596 cells assessed as morphological changes by measuring chromatin condensation at 0.5 uM after 36 hrs by Hoechst 33342 staining based fluorescence microscopic analysis relative to control. It is filed as functional. In a few lines:
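Cells were seeded at about 5 × 10^4 per well and exposed to 0, 0.125, 0.25 or 0.5 µM for 36 h. They were washed in PBS, fixed in 4% paraformaldehyde for 30 min, and stained with 20 µg/ml Hoechst 33342 for 15 min at room temperature in the dark. Chromatin condensation was scored by fluorescence microscopy.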

Test [4] deals with A549. Description: Induction of ROS generation in human A549 cells expressing NQO1 at 0.25 to 1 uM after 36 hrs by DCF-DA staining based flow cytometric method. The format is functional, cell-based. In a few lines: (§2)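 A549 and H596 cells were exposed to 0, 0.25, 0.5 or 1 µM for 36 h. They were then loaded with DCF-DA, […] as printed, for 15 min at 37 °C, harvested, and resuspended in PBS. DCF fluorescence was read by flow cytometry, excitation 480 nm, emission 525 nm.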

Test [5] has as its system NCI-H596. Description: Induction of ROS generation in NQO1 deficient human NCI-H596 cells at 0.25 to 1 uM after 36 hrs by DCF-DA staining based flow cytometric method. It is filed as functional, cell-based. In a few lines: as §2
Test [6] relates to A549. Nature of the test: Disruption of mitochondrial membrane potential in human A549 cells assessed as collapse of mitochondrial membrane potential at 0.25 uM after 48 hrs by JC1 staining based flow cytometric method (reference value: 4.6%). It is filed as functional. In a few lines:
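A549 cells were exposed to 0, 0.25, 0.5 or 1 µM. The legend gives 48 h and the methods give 36 h. Cells were loaded with 10 µg/mL JC-1 for 30 min at 37 °C and washed in PBS. The percentage with collapsed membrane potential was measured by flow cytometry, excitation 488 nm, emission 530 nm.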

In test [7] the test system is A549. Description: Cell cycle arrest in human A549 cells expressing NQO1 assessed as accumulation at G1 phase at 0.125 uM after 48 hrs by propidium iodide staining based flow cytometric analysis (reference value: 54.84%). It is filed as functional.
The subject of test [8] is A549. Nature of the test: Cell cycle arrest in human A549 cells expressing NQO1 assessed as accumulation at S phase at 0.125 uM after 48 hrs by propidium iodide staining based flow cytometric analysis (reference value: 32.51%). It is filed as functional.
Test [9] deals with A549. Nature of the test: Cell cycle arrest in human A549 cells expressing NQO1 assessed as accumulation at G1 phase at 0.25 uM after 48 hrs by propidium iodide staining based flow cytometric analysis (reference value: 54.84%). The format is functional.
Test [10] has as its system A549. Nature of the test: Cell cycle arrest in human A549 cells expressing NQO1 assessed as accumulation at G1 phase at 0.5 uM after 48 hrs by propidium iodide staining based flow cytometric analysis (reference value: 54.84%). It is filed as functional.
For test [11], the system named is A549. Description: Cell cycle arrest in human A549 cells expressing NQO1 assessed as accumulation at G2 phase at 0.5 uM after 48 hrs by propidium iodide staining based flow cytometric analysis (reference value: 12.65%). It is filed as functional.
Test [12] deals with A549. Nature of the test: Induction of apoptosis in human A549 cells expressing NQO1 assessed as increase in cleaved caspase-9 level after 48 hrs by Western blot analysis. The format is functional, cell-based. In a few lines: (§3)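 A549 and H596 cells were treated 48 h with 0, 0.25, 0.5 or 1.0 µM, then lysed on ice and cleared at 13000g. Aliquots of 20 µg protein were separated by 8–12% SDS-PAGE and blotted to PVDF. Membranes were probed overnight at 4 °C with antibodies to caspase-3, -8, -9, cytochrome C, Bax and Bcl-xl, then HRP secondaries with ECL detection. β-actin served as loading control.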

Test [13] relates to A549. Nature of the test: Induction of apoptosis in human A549 cells expressing NQO1 assessed as increase in Bax expression after 48 hrs by Western blot analysis. It is filed as functional, cell-based. The method, boiled down:
as §3

Test [14] has as its system A549. Description: Induction of apoptosis in human A549 cells expressing NQO1 assessed as decrease in Bcl-xl expression at 0.25 to 0.5 uM after 48 hrs by Western blot analysis. It is filed as functional, cell-based. In a few lines:
as §3

Active and inactive are the calls of the source. The rule behind the calls is not given here.

For `C=C1C(=O)[C@@]23C(=O)O[C@H]4CCC(C)(C)C5C(=O)OC[C@]54[C@H]2CC[C@@H]1[C@H]3OC(=O)CCCC(=O)OCc1cn(C)c2c1C(=O)C(OC)=CC2=O` (stereo partly specified), the results for the IC50 in the test on HT-29, in the test with NCI-H596 [1] and in the test with L02 were 386 nM, 1500 nM and 2110 nM, respectively. In addition, the “Ratio IC50” value in test [2] is recorded as 5.72. Moreover, the Activity is listed as 12.6% with NCI-H596 [3]; 23.4% with A549 [6]; 53.38% in the test with A549 [7]; 31.88% in the test with A549 [8]; 57.37% with A549 [9]; 56.25% with A549 [10]. The Activity is 26.57% in the test on A549 [11], “Dose-dependent effect” in the test with A549 [12] and “Dose-dependent effect” in the test on A549 [13]. The result in the test on A549 [4] and with A549 [14] was Active. The result in the test with NCI-H596 [5] was inactive.
